In ChEMBL document CHEMBL1156517, “Targeting thyroid hormone receptor-beta agonists to the liver reduces cholesterol and triglycerides and improves the therapeutic index” (Proc Natl Acad Sci U S A, 2007):

Legend:
Parameters in all cases: dose 5 mg/kg, route oral
Details in all cases: in vivo
[1] = Biodistribution in Sprague-Dawley rat cervical lymph node at 5 mg/kg, po after 3 hrs; type: ADME, organism-based
Outline: (§1)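 Male SD rats (n = 4 per group) were dosed orally with [¹⁴C]-labelled prodrug at 5 mg/kg. Animals were killed 3 or 24 h after dosing. Harvested tissues, blood and plasma were processed and analysed directly for radioactivity by liquid scintillation counting.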

[2] = Biodistribution in Sprague-Dawley rat cervical lymph node at 5 mg/kg, po after 24 hrs; type: ADME, organism-based; outline: as §1
Thyroid gland [3] = test: Biodistribution in Sprague-Dawley rat thyroid at 5 mg/kg, po after 3 hrs; type: ADME, organism-based
Outline: (§2)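 Male SD rats (n = 4 per group) were given [¹⁴C]-labelled compound at 5 mg/kg per os. They were killed 3 and 24 h after dosing. Harvested tissues were processed and radioactivity was measured directly by liquid scintillation counting.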

Thyroid gland [4] = test: Biodistribution in Sprague-Dawley rat thyroid at 5 mg/kg, po after 24 hrs; type: ADME, organism-based; outline: as §2
Testes [5] = test: Biodistribution in Sprague-Dawley rat testes at 5 mg/kg, po after 3 hrs; type: ADME, organism-based, Testis; outline: as §2
Testes [6] = test: Biodistribution in Sprague-Dawley rat testes at 5 mg/kg, po after 24 hrs; type: ADME, organism-based, Testis; outline: as §2
[7] = Biodistribution in Sprague-Dawley rat epididymal fat at 5 mg/kg, po after 3 hrs; type: ADME, organism-based, Adipose tissue; outline: as §1
[8] = Biodistribution in Sprague-Dawley rat epididymal fat at 5 mg/kg, po after 24 hrs; type: ADME, organism-based, Adipose tissue; outline: as §1
[9] = Biodistribution in Sprague-Dawley rat urinary bladder at 5 mg/kg, po after 3 hrs; type: ADME, organism-based; outline: as §2
[10] = Biodistribution in Sprague-Dawley rat urinary bladder at 5 mg/kg, po after 24 hrs; type: ADME, organism-based; outline: as §2
Prostate gland [11] = test: Biodistribution in Sprague-Dawley rat prostate at 5 mg/kg, po after 3 hrs; type: ADME, organism-based; outline: as §1
Prostate gland [12] = test: Biodistribution in Sprague-Dawley rat prostate at 5 mg/kg, po after 24 hrs; type: ADME, organism-based; outline: as §1
Spleen [13] = test: Biodistribution in Sprague-Dawley rat spleen at 5 mg/kg, po after 3 hrs; type: ADME, organism-based; outline: as §2
Spleen [14] = test: Biodistribution in Sprague-Dawley rat spleen at 5 mg/kg, po after 24 hrs; type: ADME, organism-based; outline: as §1
Pancreas [15] = test: Biodistribution in Sprague-Dawley rat pancreas at 5 mg/kg, po after 3 hrs; type: ADME, organism-based; outline: as §1
Pancreas [16] = test: Biodistribution in Sprague-Dawley rat pancreas at 5 mg/kg, po after 24 hrs; type: ADME, organism-based; outline: as §1
[17] = Biodistribution in Sprague-Dawley rat stomach at 5 mg/kg, po after 3 hrs; type: ADME, organism-based; outline: as §2
[18] = Biodistribution in Sprague-Dawley rat stomach at 5 mg/kg, po after 24 hrs; type: ADME, organism-based; outline: as §2
[19] = Biodistribution in Sprague-Dawley rat stomach C&W at 5 mg/kg, po after 3 hrs; type: ADME, organism-based; outline: as §2
[20] = Biodistribution in Sprague-Dawley rat stomach C&W at 5 mg/kg, po after 24 hrs; type: ADME, organism-based; outline: as §2
[21] = Biodistribution in Sprague-Dawley rat mesenteric lymph at 5 mg/kg, po after 3 hrs; type: ADME, organism-based, Mesenteric lymph node; outline: as §1
[22] = Biodistribution in Sprague-Dawley rat mesenteric lymph at 5 mg/kg, po after 24 hrs; type: ADME, organism-based, Mesenteric lymph node; outline: as §1
[23] = Biodistribution in Sprague-Dawley rat small intestine at 5 mg/kg, po after 3 hrs; type: ADME, organism-based; outline: as §1
[24] = Biodistribution in Sprague-Dawley rat small intestine at 5 mg/kg, po after 24 hrs; type: ADME, organism-based; outline: as §1
[25] = Biodistribution in Sprague-Dawley rat small intestine C&W at 5 mg/kg, po after 3 hrs; type: ADME, organism-based; outline: as §1
[26] = Biodistribution in Sprague-Dawley rat small intestine C&W at 5 mg/kg, po after 24 hrs; type: ADME, organism-based; outline: as §1
[27] = Biodistribution in Sprague-Dawley rat large intestine at 5 mg/kg, po after 3 hrs; type: ADME, organism-based
Outline: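 Male SD rats (n = 4 per group) were given a single oral dose of [¹⁴C]-labelled prodrug at 5 mg/kg. They were killed at 3 and 24 h after dosing. Harvested tissues were processed and analysed directly by liquid scintillation counting to give tissue radioactivity concentrations.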

[28] = Biodistribution in Sprague-Dawley rat large intestine at 5 mg/kg, po after 24 hrs; type: ADME, organism-based; outline: as §1
[29] = Biodistribution in Sprague-Dawley rat large intestine C&W at 5 mg/kg, po after 3 hrs; type: ADME, organism-based; outline: as §1
[30] = Biodistribution in Sprague-Dawley rat large intestine C&W at 5 mg/kg, po after 24 hrs; type: ADME, organism-based; outline: as §1
Liver [31] = test: Biodistribution in Sprague-Dawley rat liver at 5 mg/kg, po after 3 hrs; type: ADME, organism-based; outline: as §1
Liver [32] = test: Biodistribution in Sprague-Dawley rat liver at 5 mg/kg, po after 24 hrs; type: ADME, organism-based; outline: as §1
Adrenal gland [33] = test: Biodistribution in Sprague-Dawley rat adrenal gland at 5 mg/kg, po after 3 hrs; type: ADME, organism-based; outline: as §1
Adrenal gland [34] = test: Biodistribution in Sprague-Dawley rat adrenal gland at 5 mg/kg, po after 24 hrs; type: ADME, organism-based; outline: as §1
Kidney [35] = test: Biodistribution in Sprague-Dawley rat kidney at 5 mg/kg, po after 3 hrs; type: ADME, organism-based; outline: as §1
Kidney [36] = test: Biodistribution in Sprague-Dawley rat kidney at 5 mg/kg, po after 24 hrs; type: ADME, organism-based; outline: as §1
Thymus [37] = test: Biodistribution in Sprague-Dawley rat thymus at 5 mg/kg, po after 3 hrs; type: ADME, organism-based; outline: as §2
Thymus [38] = test: Biodistribution in Sprague-Dawley rat thymus at 5 mg/kg, po after 24 hrs; type: ADME, organism-based; outline: as §2
Heart [39] = test: Biodistribution in Sprague-Dawley rat heart at 5 mg/kg, po after 3 hrs; type: ADME, organism-based; outline: as §1
Heart [40] = test: Biodistribution in Sprague-Dawley rat heart at 5 mg/kg, po after 24 hrs; type: ADME, organism-based; outline: as §1
Lung [41] = test: Biodistribution in Sprague-Dawley rat lung at 5 mg/kg, po after 3 hrs; type: ADME, organism-based; outline: as §1
Lung [42] = test: Biodistribution in Sprague-Dawley rat lung at 5 mg/kg, po after 24 hrs; type: ADME, organism-based; outline: as §1
[43] = Biodistribution in Sprague-Dawley rat bone marrow at 5 mg/kg, po after 3 hrs; type: ADME, organism-based; outline: as §1
[44] = Biodistribution in Sprague-Dawley rat bone marrow at 5 mg/kg, po after 24 hrs; type: ADME, organism-based; outline: as §1
Muscle tissue [45] = test: Biodistribution in Sprague-Dawley rat muscle at 5 mg/kg, po after 3 hrs; type: ADME, organism-based; outline: as §1
Muscle tissue [46] = test: Biodistribution in Sprague-Dawley rat muscle at 5 mg/kg, po after 24 hrs; type: ADME, organism-based; outline: as §1
[47] = Biodistribution in Sprague-Dawley rat eyes at 5 mg/kg, po after 3 hrs; type: ADME, organism-based, Eye; outline: as §1
[48] = Biodistribution in Sprague-Dawley rat eyes at 5 mg/kg, po after 24 hrs; type: ADME, organism-based, Eye; outline: as §1
Brain [49] = test: Biodistribution in Sprague-Dawley rat brain at 5 mg/kg, po after 3 hrs; type: ADME, organism-based; outline: as §1
Brain [50] = test: Biodistribution in Sprague-Dawley rat brain at 5 mg/kg, po after 24 hrs; type: ADME, organism-based; outline: as §1
[51] = Biodistribution in Sprague-Dawley rat pituitary gland at 5 mg/kg, po after 3 hrs; type: ADME, organism-based; outline: as §1
[52] = Biodistribution in Sprague-Dawley rat pituitary gland at 5 mg/kg, po after 24 hrs; type: ADME, organism-based; outline: as §1
Zone of skin [53] = test: Biodistribution in Sprague-Dawley rat skin at 5 mg/kg, po after 3 hrs; type: ADME, organism-based; outline: as §1
Zone of skin [54] = test: Biodistribution in Sprague-Dawley rat skin at 5 mg/kg, po after 24 hrs; type: ADME, organism-based; outline: as §1
Blood [55] = test: Biodistribution in Sprague-Dawley rat blood at 5 mg/kg, po after 3 hrs; type: ADME, organism-based; outline: as §1
Blood [56] = test: Biodistribution in Sprague-Dawley rat blood at 5 mg/kg, po after 24 hrs; type: ADME, organism-based; outline: as §1
Plasma [57] = test: Biodistribution in Sprague-Dawley rat plasma at 5 mg/kg, po after 3 hrs; type: ADME, organism-based; outline: as §1
Plasma [58] = test: Biodistribution in Sprague-Dawley rat plasma at 5 mg/kg, po after 24 hrs; type: ADME, organism-based; outline: as §1
[59] = Biodistribution in Sprague-Dawley rat femur bone at 5 mg/kg, po after 3 hrs; type: ADME, organism-based, Bone element; outline: as §1
[60] = Biodistribution in Sprague-Dawley rat femur bone at 5 mg/kg, po after 24 hrs; type: ADME, organism-based, Bone element; outline: as §1

Drug uptake [1]: 0.12 nmol/g | Drug uptake [2]: 0.03 nmol/g | Drug uptake (Thyroid gland [3]): 0.2 nmol/g | Drug uptake (Thyroid gland [4]): 0.03 nmol/g | Drug uptake (Testes [5]): 0.03 nmol/g | Drug uptake (Testes [6]): 0.04 nmol/g | Drug uptake [7]: 0.15 nmol/g | Drug uptake [8]: 0.55 nmol/g | Drug uptake [9]: 0.18 nmol/g | Drug uptake [10]: 0.05 nmol/g | Drug uptake (Prostate gland [11]): 0.12 nmol/g | Drug uptake (Prostate gland [12]): 0.03 nmol/g | Drug uptake (Spleen [13]): 2.57 nmol/g | Drug uptake (Spleen [14]): 0.01 nmol/g | Drug uptake (Pancreas [15]): 0.25 nmol/g | Drug uptake (Pancreas [16]): 0.25 nmol/g | Drug uptake [17]: 76.96 nmol/g | Drug uptake [18]: 0.22 nmol/g | Drug uptake [19]: 24.52 nmol/g | Drug uptake [20]: 0.06 nmol/g | Drug uptake [21]: 16.61 nmol/g | Drug uptake [22]: 0.05 nmol/g | Drug uptake [23]: 28.56 nmol/g | Drug uptake [24]: 0.4 nmol/g | Drug uptake [25]: 39.69 nmol/g | Drug uptake [26]: 0.2 nmol/g | Drug uptake [27]: 1.23 nmol/g | Drug uptake [28]: 0.64 nmol/g | Drug uptake [29]: 4.68 nmol/g | Drug uptake [30]: 2.5 nmol/g | Drug uptake (Liver [31]): 6.67 nmol/g | Drug uptake (Liver [32]): 3.67 nmol/g | Drug uptake (Adrenal gland [33]): 0.77 nmol/g | Drug uptake (Adrenal gland [34]): 0.09 nmol/g | Drug uptake (Kidney [35]): 0.48 nmol/g | Drug uptake (Kidney [36]): 0.14 nmol/g | Drug uptake (Thymus [37]): 0.09 nmol/g | Drug uptake (Thymus [38]): 0.01 nmol/g | Drug uptake (Heart [39]): 0.36 nmol/g | Drug uptake (Heart [40]): 0.05 nmol/g | Drug uptake (Lung [41]): 0.31 nmol/g | Drug uptake (Lung [42]): 0.04 nmol/g | Drug uptake [43]: 0.06 nmol/g | Drug uptake [44]: 0.01 nmol/g | Drug uptake (Muscle tissue [45]): 0.07 nmol/g | Drug uptake (Muscle tissue [46]): 0.01 nmol/g | Drug uptake [47]: 0.04 nmol/g | Drug uptake [48]: 0.01 nmol/g | Drug uptake (Brain [49]): 0.03 nmol/g | Drug uptake (Brain [50]): 0.01 nmol/g | Drug uptake [51]: 0.09 nmol/g | Drug uptake [52]: 0.02 nmol/g | Drug uptake (Zone of skin [53]): 0.08 nmol/g | Drug uptake (Zone of skin [54]): 0.15 nmol/g | Drug uptake (Blood [55]): 0.12 nmol/g | Drug uptake (Blood [56]): 0.05 nmol/g | Drug uptake (Plasma [57]): 0.15 nmol/g | Drug uptake (Plasma [58]): 0.05 nmol/g | Drug uptake [59]: 0.14 nmol/g | Drug uptake [60]: 0.02 nmol/g
SMILES: Cc1cc(OCP2(=O)OCC[C@@H](c3cccc(Cl)c3)O2)cc([14CH3])c1Cc1ccc(O)c(C(C)C)c1 (stereo not given in full)
